This is a sample that favours compounds with a hit; in the whole collection about 2% have one here.
ABCB6 inh MLPCN = human ABCB6 transporter inhibition | Q9NP58 | K562-ABCB6 porphyrin accumulation, flow cytometry, 1 h; active compounds read low | fluorescence ratio to DMSO, % at 10 µM | hit rate 0.19% among 360,000 | AID 602162;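 active = fluorescence ratio to DMSO below 75%, the collection mean minus 3 SD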;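 also: signal is porphyrin accumulated inside mitochondria; lower ratio means ABCB6 inhibition with less porphyrin fluorescence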
DAGLB inh = diacylglycerol lipase beta (human) inhibition; Q8NCG7; inhibition, % at 5.17 µM; hit rate 0.059% among 340,000; HEK293T DAGLB membrane lysate, EnzChek fluorogenic substrate; AID 504411; in the data active = inhibition above about 34%
Exocytosis inh = blocks lytic granule exocytosis; TALL-104 LAMP-1 surface exposure, flow cytometry; cells stimulated with thapsigargin and PMA; inhibition, % at 10 µM; hit rate 0.66% among 360,000; AID 651702;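 active = inhibition above about 55%, limit read from the data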
FGF22 binding = binders of recombinant human FGF22 by thermal shift; Q9HCT0; SYPRO orange fluorescence; percent of sucrose octasulfate shift, DMSO zero; hit rate 1.5% among 340,000; activity (Tm shift, normalised), % at 9.99 µM; AID 651658;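 active = mean Tm shift, scaled 0 neutral to 100 positive control, at about 1.3% or above, every replicate too, limit read from the data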
VLA-4 inh = inhibition in a human VLA-4 binding assay; hit rate 0.2% among 330,000; VLA-4 expressing cells, ligand binding flow cytometry; inhibition, % (about 7 µM as worked out from the volumes in the protocol); P13612; AID 2557; in the data active = inhibition above about 50%
MT1-MMP act inh = MT1-MMP (human) activation inhibition; P50281; HT1080 RFP-PRO-GFP cells, GFP/RFP ratio fluorescence, overnight; percent of plate control window, DMSO zero; GFP/RFP ratio change, % at 20 µM; hit rate 0.061% among 360,000; AID 651647;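 active = GFP/RFP ratio change of at least 30% with cell ATP level not reduced by more than half and red fluorescence within 50% of control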
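Read-out: GFP/RFP fluorescence ratio; Test system: RFP-PRO-GFP reporter HT1080 cells; Compound dosing: single-point 20 µM compound, 1% DMSO; Times: overnight compound exposure at 37 °C.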
Each line names hits and unclear results; the compound was inactive in the other large screens; ! = a repeat was not active.

OCCC1CN(Cc2cccn2-c2cccnc2)CCN1Cc1ccc(F)cc1 (centres undefined)	none
C[C@H](CO)N1C[C@H](C)[C@H](CN(C)S(=O)(=O)c2cccs2)OCCCC[C@H](C)Oc2ccc(NS(=O)(=O)c3ccc(Cl)cc3)cc2C1=O	FGF22 binding 1.2 (no result: ABCB6 inh MLPCN, DAGLB inh, Exocytosis inh, VLA-4 inh, MT1-MMP act inh)
Cc1cccc(N2CCN(C(=O)c3ccc4nccnc4c3)CC2C)c1 (centres undefined)	FGF22 binding 43.0
CCCCN(CCCC)Cc1ccc(C(=O)NN)o1	FGF22 binding 44.0
O=C(CN1CCCC1)Nc1ccc2c(c1)CCC2	none
S=C1Cc2ccccc2N1	Exocytosis inh 94.2 (no result: VLA-4 inh)
O=C1/C(=C/Nc2ccc3c(c2)OCO3)CCc2ccccc21	Exocytosis inh 98 (no result: FGF22 binding)
O=S1(=O)C=C(SCCN2CCCCC2)c2ccccc21	Exocytosis inh 63 (no result: FGF22 binding)
N#CC1=C(N)N2C(=C(C#N)C1c1cccc(Br)c1)Nc1ccccc12 (centres undefined)	FGF22 binding 43
O=C(Nc1cc(Cl)ccc1-n1cncn1)c1ccc(Br)o1	FGF22 binding 13
CN1CCN(S(=O)(=O)c2cc([N+](=O)[O-])ccc2Cl)CC1	FGF22 binding 43
O=C(C[C@H]1C=C[C@H](NC(=O)C2CCOCC2)[C@@H](CO)O1)Nc1ccc(-c2ccccc2)cc1	none (no result: ABCB6 inh MLPCN, DAGLB inh, Exocytosis inh, VLA-4 inh, MT1-MMP act inh)
COc1ccccc1C1=NOC(COC(=O)c2ccc([N+](=O)[O-])cc2)C1 (centres undefined)	none (no result: DAGLB inh)
O=C(CN1C(=O)c2cccc3cccc(c23)C1=O)N1CCCCCC1	ABCB6 inh MLPCN 63
Cc1ccc(S(=O)(=O)N2[C@@H](c3ccc(Cl)c(Cl)c3)C(C(=O)O)=C[C@H]2C(C)(C)C)cc1	none (no result: FGF22 binding)
CCOC(=O)N(C)C[C@H]1OCc2ccccc2-c2c(n(C)c3ccccc23)C(=O)N([C@@H](C)CO)C[C@@H]1C	none (no result: ABCB6 inh MLPCN, DAGLB inh, Exocytosis inh, VLA-4 inh, MT1-MMP act inh)
CC(C)NC(=O)Nc1ccc2c(c1)C(=O)N([C@H](C)CO)C[C@H](C)[C@H](CN(C)S(=O)(=O)c1cn(C)cn1)OCCCC[C@@H](C)O2	none (no result: ABCB6 inh MLPCN, DAGLB inh, Exocytosis inh, VLA-4 inh, MT1-MMP act inh)
CCC(=O)N(C)C[C@H]1Oc2cc(-c3cccc(OC)c3)ccc2S(=O)(=O)N([C@H](C)CO)C[C@@H]1C	none (no result: ABCB6 inh MLPCN, DAGLB inh, Exocytosis inh, VLA-4 inh, MT1-MMP act inh)
COc1ccc(-n2nnnc2SCC(=O)NNC(=O)c2ccc([N+](=O)[O-])cc2)cc1	ABCB6 inh MLPCN 69.0 (no result: FGF22 binding)
C[C@@H]1CN([C@H](C)CO)C(=O)Cc2cc(NS(=O)(=O)c3ccc(F)cc3)ccc2O[C@@H]1CN(C)S(=O)(=O)c1cn(C)cn1	none (no result: ABCB6 inh MLPCN, DAGLB inh, Exocytosis inh, VLA-4 inh, MT1-MMP act inh)
Cc1cc(C)n2nc(C)c(Br)c2n1	FGF22 binding 44
CCOC(=O)N1C/C(=C\c2ccccc2)C(=O)/C(=C/c2ccccc2)C1	none (no result: VLA-4 inh)
Cc1noc(C)c1NC(=O)N(C)C[C@@H]1OCCCC[C@H](C)Oc2ccc(NC(=O)Nc3cccc4ccccc34)cc2C(=O)N([C@@H](C)CO)C[C@H]1C	none (no result: ABCB6 inh MLPCN, DAGLB inh, Exocytosis inh, VLA-4 inh, MT1-MMP act inh)
O=C(/C(=C/O)N=Nc1cccc(C(F)(F)F)c1)c1ccccc1	FGF22 binding 43
O=C(c1ccc([N+](=O)[O-])cc1)N1CCCC1	none
C[C@H](CO)N1C[C@H](C)[C@H](CN(C)C)Oc2ccc(NS(=O)(=O)c3cccs3)cc2C1=O	none (no result: ABCB6 inh MLPCN, DAGLB inh, Exocytosis inh, VLA-4 inh, MT1-MMP act inh)
CN1[C@@H]2Cn3c(ccc(C4=CCCC4)c3=O)[C@H]1[C@@H](C(=O)N1CCOCC1)[C@@H]2CO	none (no result: ABCB6 inh MLPCN, DAGLB inh, Exocytosis inh, VLA-4 inh, MT1-MMP act inh)
O=[N+]([O-])/C=C/c1c(OCc2ccccc2)ccc2ccccc12	Exocytosis inh 78 (no result: FGF22 binding)
COc1ccc(S(=O)(=O)N(C)C[C@H]2OCCCC[C@H](C)Oc3ccc(NS(C)(=O)=O)cc3C(=O)N([C@H](C)CO)C[C@H]2C)cc1	none (no result: ABCB6 inh MLPCN, DAGLB inh, Exocytosis inh, VLA-4 inh, MT1-MMP act inh)
COc1ccc(N2CCN(S(=O)(=O)c3cccc4nsnc34)CC2)cc1	none (no result: FGF22 binding)
COc1ccc(/C=N/NC(=O)c2cc3c(OC)ccc(OC)c3[nH]2)cc1O	Exocytosis inh 62
Cc1ccccc1CN1C[C@@H]2C[C@@H](c3cn[nH]c3-c3ccc(F)cc3)N3CCC[C@@]23C1=O	none
C[C@@H]1CCCCO[C@@H](CN(C)S(=O)(=O)c2ccccc2)[C@@H](C)CN([C@H](C)CO)C(=O)c2cc(NS(=O)(=O)c3ccc(F)cc3)ccc2O1	FGF22 binding 1.3! (no result: VLA-4 inh)
O=C(O)CC(NC(=O)C12CC3CC(CC(C3)C1)C2)c1ccc(F)cc1 (centres undefined)	none
COc1ccc(NC(=O)N/C=C/c2ccco2)cc1	FGF22 binding 43
COc1ccccc1C1=NOC(COC(=O)c2ccc(Br)cc2)C1 (centres undefined)	FGF22 binding 43.0
CC(C)(C)OC(=O)N1CCC[C@H]1C(=O)NCc1ccc(Cl)cc1Cl	FGF22 binding 65.0
Cc1nnc(SCC(=O)NC(=O)Nc2ccc3c(c2)OCCO3)s1	FGF22 binding 43
COC(=O)CN1C(=S)N(c2ccc(F)cc2)C(=O)C1CC(=O)Nc1ccc(OC)cc1 (centres undefined)	none
CC[n+]1c(/C=C2\Sc3ccccc3N2C)ccc2cccc(C)c21	Exocytosis inh 68 (no result: ABCB6 inh MLPCN, VLA-4 inh)
Cc1ccc(/C=C/C(=O)O)cc1S(=O)(=O)Nc1ccc(C(=O)O)cc1	none
C[C@@H]1CN([C@@H](C)CO)C(=O)c2c(c3ccccc3n2C)-c2ccccc2CO[C@@H]1CN(C)S(=O)(=O)c1ccc(Cl)cc1	none (no result: ABCB6 inh MLPCN, DAGLB inh, Exocytosis inh, VLA-4 inh, MT1-MMP act inh)
C[C@H]1CN([C@@H](C)CO)C(=O)c2cc(NC(=O)NC3CCCCC3)ccc2O[C@H]1CN(C)Cc1ccc(C(F)(F)F)cc1	none (no result: ABCB6 inh MLPCN, DAGLB inh, Exocytosis inh, VLA-4 inh, MT1-MMP act inh)
CN(C)CCCNc1cc(C(C)(C)C)nc2c(-c3ccc(Cl)cc3)cnn12	Exocytosis inh 65.4
